Laboratory results taken from article PMC8085964 (Pharmacology Research & Perspectives, 2021).
“Also recorded” adds a separate entry of the source.

Assays:
[1] = should be maintained for at least 4 h for efficacy; cited from earlier work
[2] = patients pre‐exposed to rifampicin; cited from earlier work
[3] = Effect of efavirenz on R‐ and S‐PZQ pharmacokinetics; type: in vivo, healthy male participants (human); settings: for AUCt0‐tlast, Geo Mean / C max, Geo Mean / Clearance/F, Geo Mean / Elimination rate constant, Geo Mean / Half‐Life, Geo Mean / T max, Geo Mean / V d/F, Geo Mean / AUCinf, Geo Mean: plasma
[4] = Clinical safety assessments; type: in vivo, healthy male participants (human); settings: for tolerability: healthy participants, result in words
Summary of the method: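 Healthy young males (18–40 y, BMI 18–35) got a single oral test compound dose of 40 mg/kg by weight, then a 400 mg/day antiretroviral for 13 days under daily directly observed treatment. They stayed inpatient ≥24 h before and after dosing (days 1–3, 15–17). Vital signs were checked and adverse events or symptoms monitored. Examination, biochemistry, haematology, urinalysis and ECG were done at screening.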

[5] = Effect of ritonavir on R‐ and S‐PZQ pharmacokinetics; type: in vivo, healthy male participants (human); settings: for AUCt0‐tlast, Geo Mean / C max, Geo Mean / Elimination rate constant, Geo Mean / Half‐Life, Geo Mean / T max, Geo Mean / V d/F, Geo Mean / AUCinf, Geo Mean / Clearance/F, Geo Mean: plasma; for effect of ritonavir on pharmacokinetics: result in words
[6] = PZQ + Ritonavir (treatment): 40 mg/kg racemic PZQ after 100 mg ritonavir/day for 14 days
[7] = PZQ + Ritonavir (treatment): 40 mg/kg racemic PZQ after 100 mg ritonavir/day for 14 days, 40 mg/kg
[8] = PZQ alone (reference), single oral 40 mg/kg racemic PZQ, ritonavir arm
[9] = PZQ alone (reference), single oral 40 mg/kg racemic PZQ, ritonavir arm, 40 mg/kg
[10] = PZQ + Efavirenz (treatment): 40 mg/kg racemic PZQ after 400 mg efavirenz/day
[11] = PZQ alone (reference), single oral 40 mg/kg racemic PZQ, efavirenz arm

## O=C(C1CCCCC1)N1CC(=O)N2CCc3ccccc3C2C1 (stereo not shown) [PZQ, praziquantel]
[1]
  minimum effective concentration (MEC): 1 µg/mL
[2]
  participants without detectable levels: 7 out of 10
[3]; PZQ with efavirenz, result in words
  attainment of the MEC (1 µg/mL for at least 4 h): all participants failed to attain the MEC for more than the minimum 4 h
[4]
  tolerability: generally well tolerated

## O=C(C1CCCCC1)N1CC(=O)N2CCc3ccccc3[C@@H]2C1 [R‐Praziquantel]
[5]; [6]
  AUCt0‐tlast, Geo Mean: 950.73 ng·h/mL
  C max, Geo Mean: 354.34 ng/mL
  Elimination rate constant, Geo Mean: 0.26 h⁻¹
  Half‐Life, Geo Mean: 2.71 h
  T max, Geo Mean: 1.53 h
  V d/F, Geo Mean: 8772.21 L
[5]; [7]
  AUCinf, Geo Mean: 1057.66 ng·h/mL
  Clearance/F, Geo Mean: 2241.23 L/h
[5]; PZQ + ritonavir vs PZQ alone
  AUCinf, Difference observed: 17.62%
  AUCinf, Treatment/reference GMR: 104.41%
  AUCt0‐tlast, Difference observed: 22.8%
  AUCt0‐tlast, Treatment/reference GMR: 107.06%
  C max, Difference observed: 13.70%
  C max, Treatment/reference GMR: 114.88%
  Clearance/F, Difference observed: 4.36%
  Elimination rate constant, Difference observed: 26.08%
  Half‐Life, Difference observed: −28.64%
  T max, Difference observed: −15.46%
  V d/F, Difference observed: −15.74%
[5]; PZQ + ritonavir vs PZQ alone, listed as R‐PZQ
  effect of ritonavir on pharmacokinetics: no significant effect; also recorded: did not have a significant inhibitory effect
[5]; [8]
  AUCt0‐tlast, Geo Mean: 888.02 ng·h/mL
  C max, Geo Mean: 308.44 ng/mL
  Elimination rate constant, Geo Mean: 0.19 h⁻¹
  Half‐Life, Geo Mean: 3.57 h
  T max, Geo Mean: 1.69 h
  V d/F, Geo Mean: 12034.61 L
[5]; [9]
  AUCinf, Geo Mean: 1012.96 ng·h/mL
  Clearance/F, Geo Mean: 2340.12 L/h
[3]; [10]
  AUCt0‐tlast, Geo Mean: 248.02 ng·h/mL
  C max, Geo Mean: 104.32 ng/mL
  Clearance/F, Geo Mean: 8449.32 L/h
  Elimination rate constant, Geo Mean: 0.25 h⁻¹
  Half‐Life, Geo Mean: 2.76 h
  T max, Geo Mean: 1.64 h
  V d/F, Geo Mean: 33637.78 L
[3]; PZQ + Efavirenz (treatment): 40 mg/kg racemic PZQ after 400 mg efavirenz/day, 40 mg/kg
  AUCinf, Geo Mean: 281.43 ng·h/mL
[3]; PZQ + efavirenz vs PZQ alone
  AUCinf, Difference observed: −74.36%
  AUCinf, Treatment/reference GMR: 23.20%
  AUCt0‐tlast, Difference observed: −76.90%
  AUCt0‐tlast, Treatment/reference GMR: 21.75%
  C max, Difference observed: −82.52%
  C max, Treatment/reference GMR: 21.21%
  Clearance/F, Difference observed: 546.74%
  Elimination rate constant, Difference observed: 3.45%
  Half‐Life, Difference observed: 17.63%
  T max, Difference observed: −18.22%
  V d/F, Difference observed: 280.92%
  reduction in AUCinf (exposure) by efavirenz: 4 fold
[3]; [11]
  AUCinf, Geo Mean: 1213.15 ng·h/mL
  AUCt0‐tlast, Geo Mean: 1140.41 ng·h/mL
  C max, Geo Mean: 491.78 ng/mL
  Clearance/F, Geo Mean: 1960.10 L/h
  Elimination rate constant, Geo Mean: 0.26 h⁻¹
  Half‐Life, Geo Mean: 2.66 h
  T max, Geo Mean: 1.88 h
  V d/F, Geo Mean: 7507.98 L
[3]; result in words
  change in the T max when co‐administered with efavirenz: no change

## O=C(C1CCCCC1)N1CC(=O)N2CCc3ccccc3[C@H]2C1 [S‐Praziquantel]
[5]; [6]
  AUCinf, Geo Mean: 7291.05 ng·h/mL
  AUCt0‐tlast, Geo Mean: 7083.71 ng·h/mL
  Clearance/F, Geo Mean: 325.12 L/h
  Elimination rate constant, Geo Mean: 0.38 h⁻¹
  Half‐Life, Geo Mean: 1.81 h
  T max, Geo Mean: 1.60 h
  V d/F, Geo Mean: 847.06 L
[5]; [7]
  C max, Geo Mean: 2336.96 ng/mL
[5]; PZQ + ritonavir vs PZQ alone
  AUCinf, Difference observed: 69.84%
  AUCinf, Treatment/reference GMR: 175.49%
  AUCt0‐tlast, Difference observed: 71.88%
  AUCt0‐tlast, Treatment/reference GMR: 178.30%
  C max, Difference observed: 88.41%
  Clearance/F, Difference observed: −44.37%
  Elimination rate constant, Difference observed: 34.38%
  Half‐Life, Difference observed: −19.25%
  T max, Difference observed: −24.58%
  V d/F, Difference observed: −55.79%
  effect of ritonavir on pharmacokinetics: significant effect
[5]; [8]
  AUCinf, Geo Mean: 4154.79 ng·h/mL
  AUCt0‐tlast, Geo Mean: 3972.89 ng·h/mL
  Clearance/F, Geo Mean: 570.54 L/h
  Elimination rate constant, Geo Mean: 0.31 h⁻¹
  Half‐Life, Geo Mean: 2.25 h
  T max, Geo Mean: 2.20 h
  V d/F, Geo Mean: 1847.59 L
[5]; [9]
  C max, Geo Mean: 1174.93 ng/mL
[3]; [10]
  AUCinf, Geo Mean: 871.84 ng·h/mL
  AUCt0‐tlast, Geo Mean: 826.17 ng·h/mL
  C max, Geo Mean: 329.98 ng/mL
  Clearance/F, Geo Mean: 2727.44 L/h
  Elimination rate constant, Geo Mean: 0.35 h⁻¹
  Half‐Life, Geo Mean: 2.00 h
  T max, Geo Mean: 1.81 h
  V d/F, Geo Mean: 7887.36 L
[3]; PZQ + efavirenz vs PZQ alone
  AUCinf, Difference observed: −75.26%
  AUCt0‐tlast, Difference observed: −75.16%
  AUCt0‐tlast, Treatment/reference GMR: 15.26%
  C max, Difference observed: −76.85%
  Clearance/F, Difference observed: 950.27%
  Elimination rate constant, Difference observed: 11.76%
  Half‐Life, Difference observed: −15.83%
  T max, Difference observed: −25.48%
  V d/F, Difference observed: 757.72%
[3]; [11]
  AUCt0‐tlast, Geo Mean: 5413.80 ng·h/mL
  C max, Geo Mean: 1991.32 ng/mL
  Clearance/F, Geo Mean: 419.40 L/h
  Elimination rate constant, Geo Mean: 0.31 h⁻¹
  Half‐Life, Geo Mean: 2.27 h
  T max, Geo Mean: 2.42 h
  V d/F, Geo Mean: 1373.82 L
[3]; PZQ alone (reference), single oral 40 mg/kg racemic PZQ, efavirenz arm, 40 mg/kg
  AUCinf, Geo Mean: 5669.77 ng·h/mL

## O=C1Nc2ccc(Cl)cc2[C@@](C#CC2CC2)(C(F)(F)F)O1 [efavirenz]
[4]; efavirenz group, symptoms disappearing by day 5
  participants with mild dizziness: 33%

## CC(C)c1nc(CN(C)C(=O)N[C@H](C(=O)N[C@@H](Cc2ccccc2)C[C@H](O)[C@H](Cc2ccccc2)NC(=O)OCc2cncs2)C(C)C)cs1 [ritonavir]
[4]
  tolerability: generally well tolerated
